Results taken from the M2OR odorant receptor database.
Residue numbers refer to the chain shown, from its start.

Assays:
Conditions in all cases: stereoisomer not certain
OR1L3 (Homo sapiens) = molecular target: T1, OR1L3 (Homo sapiens) (UniProt Q8NH93)
T1 sequence (whole entry): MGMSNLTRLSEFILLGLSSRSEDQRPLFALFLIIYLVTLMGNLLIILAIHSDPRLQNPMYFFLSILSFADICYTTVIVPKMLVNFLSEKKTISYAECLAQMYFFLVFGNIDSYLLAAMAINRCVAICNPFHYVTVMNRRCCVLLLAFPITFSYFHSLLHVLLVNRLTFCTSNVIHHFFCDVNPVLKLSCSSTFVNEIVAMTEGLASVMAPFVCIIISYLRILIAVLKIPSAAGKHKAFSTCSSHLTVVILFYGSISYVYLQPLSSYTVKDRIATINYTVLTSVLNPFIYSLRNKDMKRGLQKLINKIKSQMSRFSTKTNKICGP
Outline: (§1)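 Whether a receptor–molecule pair is responsive (active) rests on the original authors' judgment that its measured signal was statistically different from baseline. Pairs without that judgment are non-responsive (inactive). Sources used varied assay methods, commonly transient luciferase assays in mammalian cell lines.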

OR1L4 (Homo sapiens) = molecular target: T2, OR1L4 (Homo sapiens) (UniProt Q8NGR5)
T2 sequence (whole entry): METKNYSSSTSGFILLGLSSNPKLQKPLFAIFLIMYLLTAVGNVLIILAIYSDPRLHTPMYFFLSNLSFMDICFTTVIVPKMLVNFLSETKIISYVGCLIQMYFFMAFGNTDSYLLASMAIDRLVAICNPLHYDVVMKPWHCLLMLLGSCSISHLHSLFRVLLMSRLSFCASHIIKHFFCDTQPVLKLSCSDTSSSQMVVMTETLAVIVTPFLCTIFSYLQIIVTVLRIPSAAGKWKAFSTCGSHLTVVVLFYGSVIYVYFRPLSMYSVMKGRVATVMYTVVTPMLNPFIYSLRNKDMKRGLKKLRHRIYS
Outline: as §1

OR1L6 (Homo sapiens) = molecular target: T3, OR1L6 (Homo sapiens) (UniProt Q8NGR2)
T3 sequence (whole entry): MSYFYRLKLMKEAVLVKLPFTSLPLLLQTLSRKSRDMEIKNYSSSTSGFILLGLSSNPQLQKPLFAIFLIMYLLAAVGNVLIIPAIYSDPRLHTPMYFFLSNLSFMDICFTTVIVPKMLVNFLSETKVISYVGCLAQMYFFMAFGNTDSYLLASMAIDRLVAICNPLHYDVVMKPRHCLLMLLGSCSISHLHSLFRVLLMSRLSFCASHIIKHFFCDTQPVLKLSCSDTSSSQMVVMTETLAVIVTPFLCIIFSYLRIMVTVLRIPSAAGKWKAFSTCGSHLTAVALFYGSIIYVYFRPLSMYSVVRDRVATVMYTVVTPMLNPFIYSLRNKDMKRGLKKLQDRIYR
Outline: as §1

OR1L8 (Homo sapiens) = molecular target: T4, OR1L8 (Homo sapiens) (UniProt Q8NGR8)
T4 sequence (whole entry): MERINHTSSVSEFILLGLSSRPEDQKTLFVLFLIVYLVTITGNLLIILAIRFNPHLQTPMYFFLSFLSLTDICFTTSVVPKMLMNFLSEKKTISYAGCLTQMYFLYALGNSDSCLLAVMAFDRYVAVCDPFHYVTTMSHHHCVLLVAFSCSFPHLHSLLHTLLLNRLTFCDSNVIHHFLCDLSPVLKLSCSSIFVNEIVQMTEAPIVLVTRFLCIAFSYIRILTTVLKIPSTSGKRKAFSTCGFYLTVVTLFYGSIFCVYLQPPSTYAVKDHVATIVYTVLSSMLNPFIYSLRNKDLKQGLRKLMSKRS
Outline: as §1

OR1M1 (Homo sapiens) = molecular target: T5, OR1M1 (Homo sapiens) (UniProt Q8NGA1)
T5 sequence (whole entry): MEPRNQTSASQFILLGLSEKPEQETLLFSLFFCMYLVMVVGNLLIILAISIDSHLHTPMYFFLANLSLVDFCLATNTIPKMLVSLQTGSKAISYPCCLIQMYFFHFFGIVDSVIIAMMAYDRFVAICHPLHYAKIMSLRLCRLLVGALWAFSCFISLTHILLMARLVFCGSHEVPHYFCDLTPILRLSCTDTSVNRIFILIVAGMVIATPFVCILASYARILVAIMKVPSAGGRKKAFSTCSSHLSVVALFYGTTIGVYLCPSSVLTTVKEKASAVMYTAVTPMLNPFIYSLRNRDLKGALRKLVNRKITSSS
Outline: as §1

OR1N1 (Homo sapiens) = molecular target: T6, OR1N1 (Homo sapiens) (UniProt Q8NGS0)
T6 sequence (whole entry): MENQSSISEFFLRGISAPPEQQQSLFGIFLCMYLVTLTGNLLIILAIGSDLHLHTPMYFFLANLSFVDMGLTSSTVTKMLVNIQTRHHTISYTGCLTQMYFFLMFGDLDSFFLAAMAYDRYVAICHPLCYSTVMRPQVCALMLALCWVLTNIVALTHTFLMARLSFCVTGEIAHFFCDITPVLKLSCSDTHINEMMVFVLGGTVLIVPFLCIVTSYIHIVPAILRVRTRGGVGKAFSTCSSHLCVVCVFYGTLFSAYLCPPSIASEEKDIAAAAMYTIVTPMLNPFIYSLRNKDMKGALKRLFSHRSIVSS
Outline: as §1

OR1N2 = test system: T7, OR1N2
T7 sequence (whole entry): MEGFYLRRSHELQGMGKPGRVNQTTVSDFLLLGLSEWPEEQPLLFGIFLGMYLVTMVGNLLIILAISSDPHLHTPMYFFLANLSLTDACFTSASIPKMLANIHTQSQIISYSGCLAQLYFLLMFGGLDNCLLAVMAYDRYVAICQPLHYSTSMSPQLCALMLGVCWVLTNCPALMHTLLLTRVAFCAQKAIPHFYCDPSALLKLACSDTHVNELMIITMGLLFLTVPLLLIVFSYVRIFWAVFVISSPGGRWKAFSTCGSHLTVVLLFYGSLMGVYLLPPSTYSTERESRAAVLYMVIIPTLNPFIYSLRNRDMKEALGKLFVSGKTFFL
Outline: as §1

OR1P1 (Homo sapiens) = OR1P1 (Homo sapiens) (UniProt Q8NH06)
Outline: as §1

OR1Q1 (Homo sapiens) = molecular target: T8, OR1Q1 (Homo sapiens) (UniProt Q15612)
T8 sequence (whole entry): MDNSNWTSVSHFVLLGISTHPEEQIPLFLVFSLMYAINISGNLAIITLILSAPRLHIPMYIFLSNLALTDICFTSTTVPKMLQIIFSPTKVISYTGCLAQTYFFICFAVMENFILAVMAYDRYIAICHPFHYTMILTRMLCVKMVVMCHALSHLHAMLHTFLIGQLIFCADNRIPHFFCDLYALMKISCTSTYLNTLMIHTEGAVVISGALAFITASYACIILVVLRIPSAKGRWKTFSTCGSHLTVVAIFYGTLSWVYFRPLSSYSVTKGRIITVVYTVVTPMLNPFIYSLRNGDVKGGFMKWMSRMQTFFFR
Outline: as §1

OR1S1 (Homo sapiens) = molecular target: T9, OR1S1 (Homo sapiens) (UniProt Q8NH92)
T9 sequence (whole entry): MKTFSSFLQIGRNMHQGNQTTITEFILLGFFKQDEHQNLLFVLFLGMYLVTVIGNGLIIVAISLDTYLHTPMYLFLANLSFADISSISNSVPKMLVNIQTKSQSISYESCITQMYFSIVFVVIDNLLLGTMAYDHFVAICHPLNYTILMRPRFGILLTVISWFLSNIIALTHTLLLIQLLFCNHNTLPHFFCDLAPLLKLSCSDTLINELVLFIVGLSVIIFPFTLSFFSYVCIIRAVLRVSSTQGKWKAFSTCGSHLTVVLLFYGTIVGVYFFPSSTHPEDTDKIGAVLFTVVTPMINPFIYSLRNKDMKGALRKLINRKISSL
Outline: as §1

OR1S2 (Homo sapiens) = molecular target: T10, OR1S2 (Homo sapiens) (UniProt Q8NGQ3)
T10 sequence (whole entry): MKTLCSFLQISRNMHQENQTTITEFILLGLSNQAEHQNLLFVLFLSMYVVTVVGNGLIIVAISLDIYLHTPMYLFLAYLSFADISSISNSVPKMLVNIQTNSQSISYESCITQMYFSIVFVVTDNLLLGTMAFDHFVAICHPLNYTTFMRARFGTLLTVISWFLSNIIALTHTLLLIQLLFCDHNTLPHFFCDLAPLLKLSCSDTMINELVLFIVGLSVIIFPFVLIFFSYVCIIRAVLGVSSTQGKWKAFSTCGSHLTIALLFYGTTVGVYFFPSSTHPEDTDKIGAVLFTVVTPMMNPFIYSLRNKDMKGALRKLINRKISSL
Outline: as §1

OR2A1 (Homo sapiens) = molecular target: T11, OR2A1 (Homo sapiens) (UniProt Q8NGT9)
T11 sequence (whole entry): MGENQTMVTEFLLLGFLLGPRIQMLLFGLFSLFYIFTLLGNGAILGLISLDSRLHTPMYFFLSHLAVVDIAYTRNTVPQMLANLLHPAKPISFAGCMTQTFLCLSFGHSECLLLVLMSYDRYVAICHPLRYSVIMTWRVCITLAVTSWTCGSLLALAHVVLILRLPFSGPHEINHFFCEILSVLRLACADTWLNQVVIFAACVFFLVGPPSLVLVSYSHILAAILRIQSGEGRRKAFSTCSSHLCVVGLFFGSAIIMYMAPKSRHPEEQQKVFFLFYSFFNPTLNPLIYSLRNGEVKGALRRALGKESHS
Outline: as §1

OR1L4 = test system: T12, OR1L4
T12 sequence (whole entry): T2 sequence (whole entry) with G234R
Outline: as §1

OR1L6 = test system: T13, OR1L6
T13 sequence (whole entry): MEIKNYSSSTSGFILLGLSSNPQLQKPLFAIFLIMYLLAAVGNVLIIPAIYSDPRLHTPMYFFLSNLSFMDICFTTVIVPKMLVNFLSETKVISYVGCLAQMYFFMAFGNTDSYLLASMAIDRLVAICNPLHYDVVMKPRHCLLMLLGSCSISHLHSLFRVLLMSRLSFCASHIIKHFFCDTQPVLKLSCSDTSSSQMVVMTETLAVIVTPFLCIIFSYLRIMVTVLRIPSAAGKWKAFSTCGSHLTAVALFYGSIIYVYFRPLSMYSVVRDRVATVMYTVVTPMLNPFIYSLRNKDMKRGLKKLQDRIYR
Outline: as §1

OR1L8 T27P R211P = test system: T14, OR1L8 T27P R211P
T14 sequence (whole entry): T4 sequence (whole entry) with T27P, R211P
Outline: as §1

OR1N2 W37R = test system: T15, OR1N2 W37R
T15 sequence (whole entry): T7 sequence (whole entry) with W37R
Outline: as §1

OR1Q1 = test system: T16, OR1Q1
T16 sequence (whole entry): T8 sequence (whole entry) with Q24R, I163M
Outline: as §1

OR1S2 E17G = test system: T17, OR1S2 E17G
T17 sequence (whole entry): T10 sequence (whole entry) with E17G
Outline: as §1

OR1S2 V225T G240R = test system: T18, OR1S2 V225T G240R
T18 sequence (whole entry): T10 sequence (whole entry) with V225T, G240R
Outline: as §1

OR2A1 S168C = test system: T19, OR2A1 S168C
T19 sequence (whole entry): T11 sequence (whole entry) with S168C
Outline: as §1

Measured: odorant receptor agonist call;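 also: active if original authors judged signal statistically different from baseline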

Sequence of OR1P1 (Homo sapiens) (Q8NH06 whole entry K185A): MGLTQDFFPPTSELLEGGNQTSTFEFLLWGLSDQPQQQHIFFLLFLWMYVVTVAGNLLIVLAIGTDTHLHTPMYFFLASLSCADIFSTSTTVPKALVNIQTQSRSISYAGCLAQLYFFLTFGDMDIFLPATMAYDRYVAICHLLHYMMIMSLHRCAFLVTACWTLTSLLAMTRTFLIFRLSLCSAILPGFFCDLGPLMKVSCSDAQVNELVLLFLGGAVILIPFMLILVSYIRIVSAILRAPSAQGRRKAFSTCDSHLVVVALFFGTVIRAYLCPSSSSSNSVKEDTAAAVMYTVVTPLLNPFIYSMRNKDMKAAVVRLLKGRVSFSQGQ

CC(=O)c1c(C)c([N+](=O)[O-])c(C(C)(C)C)c([N+](=O)[O-])c1C
inactive: OR1L3 (Homo sapiens) | OR1L4 (Homo sapiens) | OR1L6 (Homo sapiens) | OR1L8 (Homo sapiens) | OR1M1 (Homo sapiens) | OR1N1 (Homo sapiens) | OR1N2 | OR1P1 (Homo sapiens) | OR1Q1 (Homo sapiens) | OR1S1 (Homo sapiens) | OR1S2 (Homo sapiens) | OR2A1 (Homo sapiens)

CCCCCCCCCCCC(=O)O
inactive: OR2A1 (Homo sapiens)

Cc1cnc(C)c(C)n1
inactive: OR1L3 (Homo sapiens) | OR1L4 (Homo sapiens) | OR1L4 | OR1L6 | OR1L8 (Homo sapiens) | OR1L8 T27P R211P | OR1M1 (Homo sapiens) | OR1N1 (Homo sapiens) | OR1N2 W37R | OR1N2 | OR1Q1 (Homo sapiens) | OR1Q1 | OR1S1 (Homo sapiens) | OR1S2 (Homo sapiens) | OR1S2 E17G | OR1S2 V225T G240R | OR2A1 (Homo sapiens) | OR2A1 S168C

CC1=NC(C)C(C)S1 (stereo not drawn)
inactive: OR1L3 (Homo sapiens) | OR1L4 (Homo sapiens) | OR1L4 | OR1L6 | OR1L8 (Homo sapiens) | OR1L8 T27P R211P | OR1M1 (Homo sapiens) | OR1N1 (Homo sapiens) | OR1N2 W37R | OR1N2 | OR1Q1 (Homo sapiens) | OR1Q1 | OR1S1 (Homo sapiens) | OR1S2 (Homo sapiens) | OR1S2 E17G | OR1S2 V225T G240R | OR2A1 (Homo sapiens) | OR2A1 S168C

CCCCCC(=O)C(C)C(C)=O (stereo not drawn)
inactive: OR1L3 (Homo sapiens) | OR1L4 (Homo sapiens) | OR1L6 (Homo sapiens) | OR1L8 (Homo sapiens) | OR1M1 (Homo sapiens) | OR1N1 (Homo sapiens) | OR1N2 | OR1Q1 (Homo sapiens) | OR1S1 (Homo sapiens) | OR1S2 (Homo sapiens) | OR2A1 (Homo sapiens)

CCCCCCCCCCCCCC(=O)O
inactive: OR2A1 (Homo sapiens)

CCC(O)CC
inactive: OR2A1 (Homo sapiens)

CCCCCCCC(=O)OC
inactive: OR2A1 (Homo sapiens)
